ChEMBL document CHEMBL1153968, “Discovery of 5-pyrrolopyridinyl-2-thiophenecarboxamides as potent AKT kinase inhibitors” (Bioorg Med Chem Lett, 2009)

Assays:
[1] = Inhibition of AKT-mediated GSK3-beta phosphorylation in human BT474 cells by mechanistic assay; type: cell-based; conditions: BT-474
Method in brief: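 Cellular mechanistic assay in BT474 cells measuring inhibition of GSK3β phosphorylation, reported as IC50.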

[2] = biological target: RAC-alpha serine/threonine-protein kinase (Homo sapiens, UniProt P31749); experiment: Inhibition of AKT1
Method in brief: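 AKT1 enzyme IC50 from the standard high-throughput AKT enzyme assay.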

HFF = experiment: Cytotoxicity against human HFF cells; type: cell-based
Method in brief: (§1)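 Inhibition of cell proliferation, reported as IC50. AKT-sensitive lines were BT474 and LNCaP; HFF was the non-tumour-derived line.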

[3] = biological target: RAC-gamma serine/threonine-protein kinase (Homo sapiens, UniProt Q9Y243); experiment: Inhibition of AKT3
LNCaP = experiment: Cytotoxicity against human LNCAP cells; type: functional, cell-based; method in brief: as §1
BT-474 = experiment: Cytotoxicity against human BT474 cells; type: functional, cell-based; method in brief: as §1
[4] = (§2) AUC (0 to t) in rat at 10 mg/kg, po after 24 hrs; type: ADME, organism-based, Plasma; design: time < 24 hr, dose 10 mg/kg, route oral; conditions: plasma
Method in brief: (§3)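 iv/po crossover pharmacokinetic study in conscious male rats, n = 3. Dosing was 2 mg/kg iv and 10 mg/kg po.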

[5] = Half life in rat at 10 mg/kg, po after 24 hrs; type: ADME, organism-based; design: dose 10 mg/kg, route oral; conditions: in vivo; method in brief: as §3
[6] = (§4) AUC (0 to t) in rat at 2 mg/kg, iv after 24 hrs; type: ADME, organism-based, Plasma; design: time < 24 hr, dose 2 mg/kg, route intravenous; conditions: plasma; method in brief: as §3
[7] = Half life in rat at 2 mg/kg, iv after 24 hrs; type: ADME, organism-based; design: dose 2 mg/kg, route intravenous; conditions: in vivo; method in brief: as §3
[8] = Cmax in rat at 2 mg/kg, iv after 24 hrs; type: ADME, organism-based; design: dose 2 mg/kg, route intravenous; conditions: in vivo; method in brief: as §3
[9] = Cmax in rat at 10 mg/kg, po after 24 hrs; type: ADME, organism-based; design: dose 10 mg/kg, route oral; conditions: in vivo; method in brief: as §3
[10] = (§5) Oral bioavailability in rat at 10 mg/kg after 24 hrs; type: ADME, organism-based; conditions: in vivo; method in brief: as §3
[11] = Clearance in rat at 2 mg/kg, iv after 24 hrs; type: ADME, organism-based; design: dose 2 mg/kg, route intravenous; conditions: in vivo; method in brief: as §3
[12] = biological target: Glycogen synthase kinase-3 beta (Homo sapiens, UniProt P49841); experiment: Inhibition of GSK3-beta
[13] = biological target: MAP kinase-activated protein kinase 2 (Homo sapiens, UniProt P49137); experiment: Inhibition of MAPKAPK2
[14] = biological target: Serine/threonine-protein kinase pim-1 (Homo sapiens, UniProt P11309); experiment: Inhibition of PIM1
Mus musculus = experiment: Inhibition of GSK3-beta phosphorylation in human BT474 xenografted ip dosed mouse after 4 hrs administered once relative to control; type: functional, organism-based
Method in brief: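 BT474 tumour-bearing xenograft mice received a single ip injection at 6.25, 12.5 or 25 mg/kg. Vehicle was 5% dextrose, pH 4.0. Tumours were harvested 4 h post-dose and pGSK3β levels compared with the vehicle group.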

[15] = biological target: Epidermal growth factor receptor (Homo sapiens, UniProt P00533)
[16] = biological target: Protein kinase C alpha type (Homo sapiens, UniProt P17252); experiment: Inhibition of PKCalpha
Rattus norvegicus [17] = experiment: as §2; type: ADME, organism-based, Plasma; design: time < 24 hr, dose 10 mg/kg, route oral; conditions: in vivo, 24 h; method in brief: as §3
Rattus norvegicus [18] = experiment: as §4; type: ADME, organism-based, Plasma; design: time < 24 hr, dose 2 mg/kg, route intravenous; conditions: in vivo, 24 h; method in brief: as §3
Rattus norvegicus [19] = experiment: as §5; type: ADME, organism-based; conditions: in vivo, 24 h; method in brief: as §3

Sequence of RAC-alpha serine/threonine-protein kinase (P31749 whole entry): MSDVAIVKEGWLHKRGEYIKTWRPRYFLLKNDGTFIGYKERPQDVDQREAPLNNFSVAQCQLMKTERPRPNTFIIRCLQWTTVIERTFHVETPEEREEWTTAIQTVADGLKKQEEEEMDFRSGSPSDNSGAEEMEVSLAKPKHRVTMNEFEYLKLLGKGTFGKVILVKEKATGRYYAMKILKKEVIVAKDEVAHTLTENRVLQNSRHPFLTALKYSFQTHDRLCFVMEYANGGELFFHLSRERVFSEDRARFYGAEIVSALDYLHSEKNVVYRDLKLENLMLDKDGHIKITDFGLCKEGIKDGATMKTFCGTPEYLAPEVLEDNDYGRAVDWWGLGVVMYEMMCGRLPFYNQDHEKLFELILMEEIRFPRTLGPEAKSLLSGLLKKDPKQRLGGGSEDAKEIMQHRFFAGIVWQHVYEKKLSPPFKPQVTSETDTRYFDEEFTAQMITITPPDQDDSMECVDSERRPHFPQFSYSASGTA
Sequence of RAC-gamma serine/threonine-protein kinase (Q9Y243 whole entry): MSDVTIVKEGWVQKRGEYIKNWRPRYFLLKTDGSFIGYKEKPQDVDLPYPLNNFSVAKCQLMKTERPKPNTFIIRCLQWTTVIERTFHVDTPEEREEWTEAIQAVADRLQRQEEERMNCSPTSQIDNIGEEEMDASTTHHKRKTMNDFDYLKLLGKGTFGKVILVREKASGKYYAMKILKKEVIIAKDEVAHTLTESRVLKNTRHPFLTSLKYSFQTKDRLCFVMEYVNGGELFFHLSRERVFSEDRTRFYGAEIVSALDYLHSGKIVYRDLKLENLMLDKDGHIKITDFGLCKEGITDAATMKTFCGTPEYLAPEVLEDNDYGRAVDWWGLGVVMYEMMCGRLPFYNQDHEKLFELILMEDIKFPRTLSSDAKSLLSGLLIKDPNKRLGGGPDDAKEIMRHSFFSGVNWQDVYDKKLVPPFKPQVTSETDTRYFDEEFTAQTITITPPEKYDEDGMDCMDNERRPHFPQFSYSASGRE
Sequence of Epidermal growth factor receptor (P00533 whole entry): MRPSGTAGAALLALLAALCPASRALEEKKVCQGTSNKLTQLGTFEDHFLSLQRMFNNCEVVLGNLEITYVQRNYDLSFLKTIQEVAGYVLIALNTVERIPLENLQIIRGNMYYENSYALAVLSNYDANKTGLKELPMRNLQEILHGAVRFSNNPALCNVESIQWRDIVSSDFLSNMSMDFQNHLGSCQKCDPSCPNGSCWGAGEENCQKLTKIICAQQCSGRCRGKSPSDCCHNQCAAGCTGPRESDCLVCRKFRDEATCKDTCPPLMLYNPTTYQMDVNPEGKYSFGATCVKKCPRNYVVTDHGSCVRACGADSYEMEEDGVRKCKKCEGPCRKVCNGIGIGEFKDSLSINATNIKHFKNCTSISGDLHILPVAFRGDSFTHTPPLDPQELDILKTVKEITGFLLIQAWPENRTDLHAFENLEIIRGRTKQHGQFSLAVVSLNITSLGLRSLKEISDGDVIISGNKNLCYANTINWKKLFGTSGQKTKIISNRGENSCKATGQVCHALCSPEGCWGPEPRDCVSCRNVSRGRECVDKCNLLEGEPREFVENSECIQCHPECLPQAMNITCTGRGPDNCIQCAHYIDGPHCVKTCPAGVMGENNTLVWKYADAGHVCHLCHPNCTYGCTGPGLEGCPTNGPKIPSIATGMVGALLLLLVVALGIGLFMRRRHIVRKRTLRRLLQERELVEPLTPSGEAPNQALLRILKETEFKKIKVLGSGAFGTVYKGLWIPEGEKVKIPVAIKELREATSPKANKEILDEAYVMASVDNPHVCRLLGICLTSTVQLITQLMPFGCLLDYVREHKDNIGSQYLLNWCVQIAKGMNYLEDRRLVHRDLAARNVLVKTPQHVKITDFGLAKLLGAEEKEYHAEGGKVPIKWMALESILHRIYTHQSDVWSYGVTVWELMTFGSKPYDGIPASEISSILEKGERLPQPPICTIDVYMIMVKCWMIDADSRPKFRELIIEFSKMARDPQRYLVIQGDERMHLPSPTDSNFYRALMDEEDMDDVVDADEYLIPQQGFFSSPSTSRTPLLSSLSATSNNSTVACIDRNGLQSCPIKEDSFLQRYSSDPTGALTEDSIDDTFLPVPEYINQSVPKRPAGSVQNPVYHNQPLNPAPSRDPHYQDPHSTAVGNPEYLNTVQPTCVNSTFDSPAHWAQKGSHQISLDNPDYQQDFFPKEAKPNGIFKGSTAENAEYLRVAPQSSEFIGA
Sequence of MAP kinase-activated protein kinase 2 (P49137 whole entry): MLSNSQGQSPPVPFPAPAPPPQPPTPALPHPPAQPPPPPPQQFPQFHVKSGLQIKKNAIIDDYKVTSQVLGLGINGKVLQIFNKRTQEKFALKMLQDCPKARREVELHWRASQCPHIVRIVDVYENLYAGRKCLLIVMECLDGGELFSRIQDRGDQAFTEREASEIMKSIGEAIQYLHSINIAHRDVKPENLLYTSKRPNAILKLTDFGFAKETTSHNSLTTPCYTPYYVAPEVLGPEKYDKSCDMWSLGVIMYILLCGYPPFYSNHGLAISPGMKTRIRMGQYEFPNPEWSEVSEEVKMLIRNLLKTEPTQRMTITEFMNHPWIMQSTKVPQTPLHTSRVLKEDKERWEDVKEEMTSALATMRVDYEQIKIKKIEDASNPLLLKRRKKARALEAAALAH
Sequence of Glycogen synthase kinase-3 beta (P49841 whole entry): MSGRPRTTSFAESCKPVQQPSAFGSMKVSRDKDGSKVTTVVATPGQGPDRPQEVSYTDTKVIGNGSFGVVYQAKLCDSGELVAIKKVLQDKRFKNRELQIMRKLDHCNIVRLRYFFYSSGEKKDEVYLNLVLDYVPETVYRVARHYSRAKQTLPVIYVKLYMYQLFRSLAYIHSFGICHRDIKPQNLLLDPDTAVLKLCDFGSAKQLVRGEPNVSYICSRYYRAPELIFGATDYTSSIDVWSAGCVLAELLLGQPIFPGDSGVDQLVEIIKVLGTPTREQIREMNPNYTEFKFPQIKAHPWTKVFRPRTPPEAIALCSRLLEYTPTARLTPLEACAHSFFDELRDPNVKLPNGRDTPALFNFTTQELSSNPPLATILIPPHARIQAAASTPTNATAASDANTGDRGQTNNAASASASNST
Sequence of Serine/threonine-protein kinase pim-1 (P11309 whole entry): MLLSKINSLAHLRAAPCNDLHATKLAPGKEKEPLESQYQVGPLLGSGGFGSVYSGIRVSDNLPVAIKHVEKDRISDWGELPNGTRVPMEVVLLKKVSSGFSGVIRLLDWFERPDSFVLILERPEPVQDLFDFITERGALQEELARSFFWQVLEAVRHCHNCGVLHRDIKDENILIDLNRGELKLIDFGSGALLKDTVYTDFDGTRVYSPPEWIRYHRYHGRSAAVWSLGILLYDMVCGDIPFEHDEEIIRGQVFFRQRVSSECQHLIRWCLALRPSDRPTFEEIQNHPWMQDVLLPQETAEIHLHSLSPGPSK

NCC(NC(=O)c1cc(-c2cccnc2)c(-c2ccnc3[nH]ccc23)s1)c1ccccc1 (stereo unspecified)
IC50 [1]: 6000 nM
IC50 [2]: 63 nM

NC[C@@H](Cc1ccccc1)NC(=O)c1cc(Br)c(-c2ccnc3[nH]ccc23)s1
IC50 (HFF): 1900 nM
IC50 [3]: 40 nM
IC50 (LNCaP): 2700 nM
IC50 (BT-474): 4500 nM
IC50 [1]: 6000 nM
IC50 [2]: 32 nM
Ki [2]: 20 nM

NCC(NC(=O)c1cc(Br)c(-c2ccnc3[nH]ccc23)s1)c1ccccc1 (racemic)
AUC(0-t) at 24 h [4]: 3400 ng·h/mL
IC50 (HFF): 1200 nM
IC50 [3]: 20 nM
half-life [5]: 4.1 h
IC50 (LNCaP): 750 nM
AUC(0-t) at 24 h [6]: 3250 ng·h/mL
half-life [7]: 3.6 h
Cmax [8]: 1800 ng/mL
Cmax [9]: 550 ng/mL
IC50 (BT-474): 4000 nM
IC50 [1]: 500 nM
bioavailability [10]: 32%
clearance [11]: 16.7 mL/min/kg
IC50 [2]: 8 nM
Ki [2]: 20 nM

NCC(NC(=O)c1cc(-c2ccnc3[nH]ccc23)cs1)c1ccccc1 (stereo unspecified)
IC50 [1]: 1000 nM
IC50 [2]: 40 nM

NC[C@H](Cc1cccc(F)c1)NC(=O)c1cc(Br)c(-c2ccnc3[nH]ccc23)s1
IC50 (HFF): 260 nM
IC50 [12]: 20000 nM
IC50 (LNCaP): 18 nM
IC50 [13]: 2500 nM
IC50 [14]: 794 nM
Activity (Mus musculus): Dose-dependent effect
IC50 (BT-474): 240 nM
IC50 [1]: 90 nM
IC50 [15]: 10000 nM
IC50 [16]: 40 nM
IC50 [2]: 1 nM
Ki [2]: 0.03 nM

NC[C@H](Cc1ccccc1C(F)(F)F)NC(=O)c1cc(Br)c(-c2ccnc3[nH]ccc23)s1
IC50 (HFF): 730 nM
IC50 [3]: 2 nM
IC50 (LNCaP): 24 nM
IC50 (BT-474): 60 nM
IC50 [1]: 50 nM
IC50 [2]: 3 nM
Ki [2]: 0.05 nM

NCC(NCc1ccc(-c2ccnc3[nH]ccc23)s1)c1ccccc1 (stereo unspecified)
IC50 [1]: > 10000 nM
IC50 [2]: 100 nM

NCCCC(NC(=O)c1cc(Br)c(-c2ccnc3[nH]ccc23)s1)c1ccccc1 (stereo unspecified)
IC50 [1]: 4800 nM
IC50 [2]: 20 nM

COc1ccc(C[C@@H](CN)NC(=O)c2cc(Br)c(-c3ccnc4[nH]ccc34)s2)cc1
IC50 (HFF): 890 nM
IC50 [3]: 2 nM
IC50 (LNCaP): 720 nM
IC50 (BT-474): 1900 nM
IC50 [1]: 1000 nM
IC50 [2]: 3 nM
Ki [2]: 5 nM

NCC(NC(=O)c1cc(-c2cn[nH]c2)c(-c2ccnc3[nH]ccc23)s1)c1ccccc1 (stereo unspecified)
IC50 [1]: 2500 nM
IC50 [2]: 63 nM

CCNCC(Cc1ccccc1)NC(=O)c1cc(Br)c(-c2ccnc3[nH]ccc23)s1 (stereo unspecified)
IC50 [1]: 1100 nM
IC50 [2]: 4 nM

NC[C@H](CC1CCCCC1)NC(=O)c1cc(Br)c(-c2ccnc3[nH]ccc23)s1
IC50 [3]: 3 nM
IC50 (LNCaP): 440 nM
IC50 (BT-474): 2600 nM
IC50 [1]: 1900 nM
IC50 [2]: 1 nM
Ki [2]: 0.79 nM

CN(C)CC(NC(=O)c1cc(Br)c(-c2ccnc3[nH]ccc23)s1)c1ccccc1 (stereo unspecified)
IC50 [1]: > 10000 nM
IC50 [2]: 20 nM

NCC(NC(=O)c1cc(-c2ccccc2)c(-c2ccnc3[nH]ccc23)s1)c1ccccc1 (stereo unspecified)
IC50 [1]: 10000 nM
IC50 [2]: 50 nM

Cc1cc(C(=O)NC(CN)c2ccccc2)sc1-c1ccnc2[nH]ccc12 (stereo unspecified)
IC50 [1]: 120 nM
IC50 [2]: 8 nM

NCC(C(=O)Nc1cc(Br)c(-c2ccnc3[nH]ccc23)s1)c1ccccc1 (stereo unspecified)
IC50 [1]: 4700 nM
IC50 [2]: 25 nM

NCC(NC(=O)c1ccc(-c2ccnc3[nH]ccc23)s1)c1ccccc1 (stereo unspecified)
IC50 [1]: 190 nM
IC50 [2]: 6 nM

NC[C@H](Cc1ccc(C(F)(F)F)cc1)NC(=O)c1cc(Br)c(-c2ccnc3[nH]ccc23)s1
IC50 (HFF): 1300 nM
IC50 [3]: 3 nM
IC50 (LNCaP): 440 nM
IC50 (BT-474): 1200 nM
IC50 [1]: 2000 nM
IC50 [2]: 2 nM
Ki [2]: 2 nM

NCC(NC(=O)c1cc(-c2c[nH]c3ncccc23)cs1)c1ccccc1 (stereo unspecified)
IC50 [1]: 1100 nM
IC50 [2]: 25 nM

NCC(C(=O)Nc1ccc(-c2ccnc3[nH]ccc23)s1)c1ccccc1 (stereo unspecified)
IC50 [1]: 560 nM
IC50 [2]: 3 nM

NC[C@H](Cc1ccccc1)NC(=O)c1cc(Br)c(-c2ccnc3[nH]ccc23)s1
IC50 (HFF): 90 nM
IC50 [3]: 2 nM
IC50 (LNCaP): 21 nM
IC50 (BT-474): 230 nM
IC50 [1]: 100 nM
IC50 [2]: 1 nM
Ki [2]: 0.06 nM

NCCC(NC(=O)c1cc(Br)c(-c2ccnc3[nH]ccc23)s1)c1ccccc1 (stereo unspecified)
IC50 [1]: 1500 nM
IC50 [2]: 8 nM

NC[C@H](Cc1ccc(F)cc1)NC(=O)c1cc(Br)c(-c2ccnc3[nH]ccc23)s1
IC50 (HFF): 490 nM
IC50 [3]: 2 nM
IC50 (LNCaP): 66 nM
IC50 (BT-474): 500 nM
IC50 [1]: 180 nM
IC50 [2]: 1 nM
Ki [2]: 0.06 nM

CNCC(Cc1ccccc1)NC(=O)c1cc(Br)c(-c2ccnc3[nH]ccc23)s1 (stereo unspecified)
IC50 [1]: 260 nM
IC50 [2]: 2 nM

NCC(CNc1ccc(-c2ccnc3[nH]ccc23)s1)c1ccccc1 (stereo unspecified)
IC50 [1]: > 10000 nM
IC50 [2]: 250 nM

NC[C@H](Cc1cccc(C(F)(F)F)c1)NC(=O)c1cc(Br)c(-c2ccnc3[nH]ccc23)s1
IC50 (HFF): 530 nM
IC50 [3]: 1 nM
IC50 (LNCaP): 78 nM
IC50 (BT-474): 60 nM
IC50 [1]: 170 nM
IC50 [2]: 1 nM
Ki [2]: 0.1 nM

NC(CNC(=O)c1cc(Br)c(-c2ccnc3[nH]ccc23)s1)c1ccccc1 (stereo unspecified)
IC50 [1]: > 10000 nM
IC50 [2]: 40 nM

NC[C@H](Cc1ccccc1F)NC(=O)c1cc(Br)c(-c2ccnc3[nH]ccc23)s1
IC50 (HFF): 260 nM
IC50 [3]: 2 nM
IC50 (LNCaP): 39 nM
IC50 (BT-474): 120 nM
IC50 [1]: 220 nM
IC50 [2]: 1 nM

NCCNC(=O)c1cc(Br)c(-c2ccnc3[nH]ccc23)s1
IC50 [1]: > 10000 nM
IC50 [2]: 158 nM

NCC(Cc1ccccc1)NC(=O)c1cc(Br)c(-c2ccnc3[nH]ccc23)s1 (racemic)
AUC (Rattus norvegicus [17]): 664 ng·h/mL
IC50 (HFF): 410 nM
IC50 [3]: 3 nM
IC50 (LNCaP): 45 nM
AUC (Rattus norvegicus [18]): 893 ng·h/mL
half-life [7]: 3.8 h
Cmax [8]: 712 ng/mL
Cmax [9]: 248 ng/mL
IC50 (BT-474): 200 nM
IC50 [1]: 80 nM
F (Rattus norvegicus [19]): 38%
clearance [11]: 49 mL/min/kg
IC50 [2]: 1 nM
Ki [2]: 0.04 nM

NC[C@H](Cc1ccncc1)NC(=O)c1cc(Br)c(-c2ccnc3[nH]ccc23)s1
IC50 (HFF): 3600 nM
IC50 (LNCaP): 750 nM
IC50 (BT-474): 2300 nM
IC50 [1]: 1900 nM
Ki [2]: 2 nM

CNCC(NC(=O)c1cc(Br)c(-c2ccnc3[nH]ccc23)s1)c1ccccc1 (stereo unspecified)
IC50 [1]: 780 nM
IC50 [2]: 3 nM

NCC(NC(=O)c1cc(C2CC2)c(-c2ccnc3[nH]ccc23)s1)c1ccccc1 (stereo unspecified)
IC50 [1]: 800 nM
IC50 [2]: 6 nM

CC(C)NCC(Cc1ccccc1)NC(=O)c1cc(Br)c(-c2ccnc3[nH]ccc23)s1 (stereo unspecified)
IC50 [1]: 2100 nM
IC50 [2]: 10 nM

NCC(NC(=O)c1ccc(-c2c[nH]c3ncccc23)s1)c1ccccc1 (stereo unspecified)
IC50 [1]: 240 nM
IC50 [2]: 16 nM
